Activity calls are given as the source filed them. The calls are words filed in the database; no cut-off is given here.
Columns and labels:
[1] = Retention time of the compound by HPLC method; type: physicochemical
[2] = Cytotoxicity against human DLD1 cells assessed as cell viability after 48 hrs by MTT assay; type: functional, cell-based; settings: DLD-1, 48 h
[3] = Cytotoxicity against human HCT8 cells assessed as cell viability after 48 hrs by MTT assay; type: functional, cell-based; settings: HCT-8, 48 h
HCT-116 [4] = test: Cytotoxicity against human HCT116 cells assessed as cell viability after 48 hrs by MTT assay; type: functional, cell-based; settings: HCT-116, 48 h
HCT-116 [5] = test: Induction of apoptosis in human HCT116 cells assessed as increased level of cleaved caspase-7 at 10 to 50 uM by Western blot analysis; type: functional, cell-based
HCT-116 [6] = test: Induction of apoptosis in human HCT116 cells assessed as increased level of procaspase-8 at 10 uM by Western blot analysis; type: functional, cell-based
HCT-116 [7] = test: Induction of apoptosis in human HCT116 cells assessed as apoptotic cells at 25 uM after 48 hrs using annexin-V FITC and propidium iodide staining by flow cytometry relative to lithocholic acid; type: functional
HCT-116 [8] = test: Induction of apoptosis in human HCT116 cells assessed as late apoptotic cells at 50 uM after 48 hrs using annexin-V FITC and propidium iodide staining by flow cytometry (reference value: 1.59%); type: functional
HCT-116 [9] = test: Inhibition of colony formation in human HCT116 cells at 15 uM after 2 weeks using crystal violet staining; type: functional; settings: HCT-116, 336 h
A549 [10] = test: Selectivity for human HCT8 cells over human A549 cells; type: functional
[11] = Selectivity ratio of human HCT8 cells over human THP1 cells; type: ADME, cell-based, THP-1; settings: HCT8 cells versus THP1 cells
A549 [12] = test: Selectivity ratio of human HCT116 cells over human A549 cells; type: functional
HCT-116 [13] = test: Induction of apoptosis in human HCT116 cells assessed as early apoptotic cells at 15 uM after 48 hrs using annexin-V FITC and propidium iodide staining by flow cytometry (reference value: 4.80%); type: functional
HCT-116 [14] = test: Induction of apoptosis in human HCT116 cells xenografted in nude mouse assessed as increased level of cleaved caspase-8 at 20 mg/kg after 6 days by Western blot analysis relative to control; type: functional, organism-based
Outline: (§1)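 Female nude mice, 6 weeks old, received 1.5 × 10^6 HCT-116 cells in the right flank. At ~750 mm3 mice were split into groups of 5 and dosed from day 19 at 20 mg kg−1 near the tumour, vehicle as control. Tumours were harvested at sacrifice on day 25 and homogenised in RIPA buffer. Equal protein loaded, transferred to PVDF, blocked in 5% milk/TBST, primary antibodies overnight at 4 °C, HRP secondary, ECL detection.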

HCT-116 [15] = test: Induction of apoptosis in human HCT116 cells xenografted in nude mouse assessed as increased level of cleaved caspase-3 at 20 mg/kg after 6 days by Western blot analysis relative to control; type: functional, organism-based; outline: as §1
HCT-116 [16] = test: Induction of apoptosis in human HCT116 cells assessed as increased level of cleaved caspase-3 at 10 to 50 uM by Western blot analysis; type: functional, cell-based
HCT-116 [17] = test: Induction of apoptosis in human HCT116 cells xenografted in nude mouse assessed as increased level of cleaved caspase-7 at 20 mg/kg after 6 days by Western blot analysis relative to control; type: functional, organism-based; outline: as §1
HCT-8 [18] = test: Ratio of lithocholic acid IC50 to compound IC50 for human HCT8 cells assessed as cell viability after 48 hrs by MTT assay; type: functional
[19] = Selectivity ratio of human HCT116 cells over CHO cells; type: cell-based; settings: Chinese hamster (CHO), HCT116 cells versus CHO cells
DLD-1 = test: Inhibition of colony formation in human DLD1 cells at 15 to 50 uM after 2 weeks using crystal violet staining; type: functional, cell-based
Outline: (§2)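 Cells plated at 200 per well and treated after 24 h adherence at 15, 25 or 50 μM. Colonies stained with crystal violet after 2 weeks and counted. Plating efficiency taken from untreated wells, survival fraction from treated colony counts. Two experiments in duplicate, mean ± SD.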

[20] = Cell cycle arrest in human DLD1 cells assessed as accumulation at sub-G1 phase at 50 uM after 48 hrs using propidium iodide staining by FACS analysis; type: functional, cell-based; settings: DLD-1
Outline: (§3)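 Cells seeded at ~2 × 10^5 per well, treated after 24 h at 15, 25 and 50 μM for 48 h. Harvested by trypsin, washed in cold PBS and fixed in 70% ice-cold ethanol. RNase-treated 1 h at 37 °C, stained with propidium iodide (50 μg mL−1) 20 min at room temperature, and analysed by FACS. Triplicate, mean ± SD.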

HCT-116 [21] = test: Inhibition of colony formation in human HCT116 cells at 50 uM after 2 weeks using crystal violet staining; type: functional, cell-based; outline: as §2
[22] = Selectivity ratio of human DLD1 cells over human THP1 cells; type: ADME, cell-based, THP-1; settings: DLD1 cells versus THP1 cells
A549 [23] = test: Selectivity ratio of human DLD1 cells over human A549 cells; type: functional
[24] = Cell cycle arrest in human HCT8 cells assessed as accumulation at sub-G1 phase at 50 uM after 48 hrs using propidium iodide staining by FACS analysis; type: functional, cell-based; settings: HCT-8; outline: as §3
HCT-116 [25] = test: Induction of apoptosis in human HCT116 cells assessed as decreased level of procaspase-8 at 50 uM by Western blot analysis; type: functional, cell-based
HCT-116 [26] = test: Antitumor activity against human HCT116 cells xenografted in nude mouse assessed as reduction in tumor volume at 20 mg/kg after 6 days; type: functional; design: scale not given: the % may be the effect or the level left
HCT-116 [27] = test: Induction of apoptosis in human HCT116 cells assessed as apoptotic cells at 50 uM after 48 hrs using annexin-V FITC and propidium iodide staining by flow cytometry relative to lithocholic acid; type: functional
[28] = Selectivity ratio of human HCT116 cells over human THP1 cells; type: ADME, cell-based, HCT-116; settings: HCT116 cells versus THP1 cells
[29] = Selectivity ratio of human DLD1 cells over CHO cells; type: cell-based; settings: Chinese hamster (CHO), DLD1 cells versus CHO cells
HCT-116 [30] = test: Ratio of lithocholic acid IC50 to compound IC50 for human HCT116 cells assessed as cell viability after 48 hrs by MTT assay; type: functional
HCT-8 [31] = test: Inhibition of colony formation in human HCT8 cells at 15 to 50 uM after 2 weeks using crystal violet staining; type: functional, cell-based; outline: as §2
HCT-116 [32] = test: Antitumor activity against human HCT116 cells xenografted in nude mouse assessed as reduction in tumor volume at 20 mg/kg measured up to 25 days; type: functional; design: scale not given: the % may be the effect or the level left
HCT-116 [33] = test: Induction of apoptosis in human HCT116 cells assessed as late apoptotic cells at 25 uM after 48 hrs using annexin-V FITC and propidium iodide staining by flow cytometry (reference value: 1.59%); type: functional
HCT-116 [34] = test: Induction of apoptosis in human HCT116 cells assessed as early apoptotic cells at 50 uM after 48 hrs using annexin-V FITC and propidium iodide staining by flow cytometry (reference value: 4.80%); type: functional
[35] = Toxicity in RBC (unknown origin) assessed as hemolytic activity; type: cell-based, Erythrocyte; settings: red blood cells
[36] = Selectivity ratio of human HCT8 cells over CHO cells; type: ADME, cell-based; settings: Chinese hamster (CHO), HCT8 cells versus CHO cells
HCT-116 [37] = test: Induction of apoptosis in human HCT116 cells assessed as early apoptotic cells at 25 uM after 48 hrs using annexin-V FITC and propidium iodide staining by flow cytometry (reference value: 4.80%); type: functional
HCT-116 [38] = test: Induction of apoptosis in human HCT116 cells assessed as late apoptotic cells at 15 uM after 48 hrs using annexin-V FITC and propidium iodide staining by flow cytometry (reference value: 1.59%); type: functional
HCT-116 [39] = test: Cell cycle arrest in human HCT116 cells assessed as accumulation at sub-G1 phase at 50 uM after 48 hrs using propidium iodide staining by FACS analysis; type: functional
HCT-116 [40] = test: Cell cycle arrest in human HCT116 cells at 15 to 50 uM after 48 hrs using propidium iodide staining by FACS analysis; type: functional, cell-based; outline: as §3
[41] = Cell cycle arrest in human HCT8 cells at 15 to 50 uM after 48 hrs using propidium iodide staining by FACS analysis; type: functional, cell-based; settings: HCT-8; outline: as §3
HCT-116 [42] = test: Inhibition of colony formation in human HCT116 cells at 15 to 50 uM after 2 weeks using crystal violet staining; type: functional, cell-based; outline: as §2
[43] = Cell cycle arrest in human DLD1 cells at 15 to 50 uM after 48 hrs using propidium iodide staining by FACS analysis; type: functional, cell-based; settings: DLD-1; outline: as §3

Question: What does the source list for `COC(=O)CC[C@@H](C)[C@H]1CC[C@H]2[C@@H]3CC[C@@H]4C[C@H](OC(=O)C[N+]5(C)CCCC5)CC[C@]4(C)[C@H]3CC[C@]12C.[Cl-]`?
Answer: Retention_time [1]: 8.23 min; IC50 [2]: 17 µM; IC50 [3]: 36.4 µM; IC50 (HCT-116 [4]): 17.8 µM

Question: Which IC50 [2] does the source give for `COC(=O)CC[C@@H](C)[C@H]1CC[C@H]2[C@@H]3CC[C@@H]4C[C@H](OC(=O)CN)CC[C@]4(C)[C@H]3CC[C@]12C` here?
Answer: The IC50 was 29.4 µM.

Question: What about the IC50 [3] of the same molecule?
Answer: The IC50 was 30.7 µM.

Question: What about the IC50 (HCT-116 [4]) of the same molecule?
Answer: The IC50 was 36.7 µM.

Question: What does the source list for `COC(=O)CC[C@@H](C)[C@H]1CC[C@H]2[C@@H]3CC[C@@H]4C[C@H](OC(=O)C[N+]5(C)CCCCC5)CC[C@]4(C)[C@H]3CC[C@]12C.[Cl-]`?
Answer: Activity (HCT-116 [5]): Active; Activity (HCT-116 [6]): inactive; Retention_time [1]: 8.12 min; Ratio (HCT-116 [7]): 1.3; Activity (HCT-116 [8]): 26.63%; inhibition at 15 µM (HCT-116 [9]): 50%; selectivity ratio (A549 [10]): 2; selectivity ratio [11]: 5; selectivity ratio (A549 [12]): 2; Activity (HCT-116 [13]): 9.04%; Activity (HCT-116 [14]): Active; Activity (HCT-116 [15]): Active; Activity (HCT-116 [16]): Active; Activity (HCT-116 [17]): Active; Ratio IC50 (HCT-8 [18]): 6; IC50 [2]: 13.7 µM; selectivity ratio [19]: 3; IC50 [3]: 14.7 µM; inhibition (DLD-1): Active; Activity [20]: 80%; inhibition (HCT-116 [21]): Active; IC50 (HCT-116 [4]): 11.7 µM; selectivity ratio [22]: 5; selectivity ratio (A549 [23]): 2; Activity [24]: 40%; Activity (HCT-116 [25]): Active; Activity (HCT-116 [26]): 75%; Ratio (HCT-116 [27]): 2; selectivity ratio [28]: 5; selectivity ratio [29]: 5; Ratio IC50 (HCT-116 [30]): 6; inhibition (HCT-8 [31]): Active; Activity (HCT-116 [32]): 75%; Activity (HCT-116 [33]): 15.78%; Activity (HCT-116 [34]): 41.19%; HC50 [35]: > 1 mM; selectivity ratio [36]: 5; Activity (HCT-116 [37]): 23.57%; Activity (HCT-116 [38]): 12.47%; Activity (HCT-116 [39]): 80%

Question: Which Retention_time [1] does the source give for `COC(=O)CC[C@@H](C)[C@H]1CC[C@H]2[C@@H]3CC[C@@H]4C[C@H](OC(=O)C[n+]5ccccc5)CC[C@]4(C)[C@H]3CC[C@]12C.[Cl-]` here?
Answer: The Retention_time was 7.84 min.

Question: What about the IC50 [2] of the same molecule?
Answer: Its IC50 is 35.4 µM.

Question: What about the IC50 [3] of the same molecule?
Answer: The IC50 was 35.4 µM.

Question: What about the IC50 (HCT-116 [4]) of the same molecule?
Answer: The IC50 was 26.5 µM.

Question: For `C[C@H](CCC(=O)O)[C@H]1CC[C@H]2[C@@H]3CC[C@@H]4C[C@H](O)CC[C@]4(C)[C@H]3CC[C@]12C` [LITHOCHOLIC ACID], which Activity (HCT-116 [40]) is on record?
Answer: The Activity was “inactive”.

Question: What about the Activity (HCT-116 [8]) of the same molecule?
Answer: Its Activity is 13.15%.

Question: And the Activity (HCT-116 [13])?
Answer: Its Activity is 10.21%.

Question: What about the IC50 [2] of the same molecule?
Answer: Its IC50 is 173 µM.

Question: And the Activity [41]?
Answer: Its Activity is “inactive”.

Question: What about the IC50 [3] of the same molecule?
Answer: The IC50 was 97.4 µM.

Question: And the inhibition (HCT-116 [42])?
Answer: Its inhibition is “inactive”.

Question: What about the inhibition (DLD-1) of the same molecule?
Answer: The inhibition was “inactive”.

Question: And the IC50 (HCT-116 [4])?
Answer: Its IC50 is 81.1 µM.

Question: And the inhibition (HCT-8 [31])?
Answer: The inhibition was “inactive”.

Question: What about the Activity [43] of the same molecule?
Answer: Its Activity is “inactive”.

Question: And the Activity (HCT-116 [33])?
Answer: Its Activity is 11.54%.

Question: What about the Activity (HCT-116 [34]) of the same molecule?
Answer: Its Activity is 21.89%.

Question: And the Activity (HCT-116 [37])?
Answer: Its Activity is 18.79%.

Question: And the Activity (HCT-116 [38])?
Answer: Its Activity is 8.88%.

Question: Which results are given for `COC(=O)CC[C@@H](C)[C@H]1CC[C@H]2[C@@H]3CC[C@@H]4C[C@H](OC(=O)C[N+]56CCN(CC5)CC6)CC[C@]4(C)[C@H]3CC[C@]12C.[Cl-]`?
Answer: Retention_time [1]: 7.98 min; IC50 [2]: 46.4 µM; IC50 [3]: 76.4 µM; IC50 (HCT-116 [4]): 60.7 µM
